CYP2C19 inhib: blocks human cytochrome P450 2C19 | P33261 | CYP2C19 Supersomes, luciferin-H EGE luminescence, 30 min | inhibition, % at 5 µM | actives 21% (n = 96,000) | AID 778;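 active means CYP2C19 inhibition above a set limit at 5 µM in the primary screen, cut at about 50% in these data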;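 further: plate controls were negative control wells for no effect and 2.5 mM tranylcypromine positive control for full effect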
CYP2C19 act: increases human CYP2C19 enzyme activity | P33261 | recombinant CYP2C19, luciferin-H EGE luminescence; stronger effect = higher value; 0 = fully inhibited enzyme, 1 = untreated enzyme | activation factor at 5 µM | 96,000 tested, under 10 active | AID 1025;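 active means activation factor of at least 2 at 5 µM in the primary screen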;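 further: 0 = wells with 2.5 mM tranylcypromine and 1 = vehicle-only wells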
CYP2C9 act: CYP2C9 (human) activation | recombinant CYP2C9, luciferin-H conversion, luminescence; stronger effect = higher value; factor 1 = untreated enzyme, 0 = blocked | actives 1.4% (n = 96,000) | P11712 | activation factor at 5 µM | AID 1024;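 active means activation factor of 2 or more for CYP2C9 at a 5 µM dose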;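 further: 0 = sulfaphenazole-blocked wells and 1 = vehicle-only wells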
Target sequence (P11712 whole entry, looked up): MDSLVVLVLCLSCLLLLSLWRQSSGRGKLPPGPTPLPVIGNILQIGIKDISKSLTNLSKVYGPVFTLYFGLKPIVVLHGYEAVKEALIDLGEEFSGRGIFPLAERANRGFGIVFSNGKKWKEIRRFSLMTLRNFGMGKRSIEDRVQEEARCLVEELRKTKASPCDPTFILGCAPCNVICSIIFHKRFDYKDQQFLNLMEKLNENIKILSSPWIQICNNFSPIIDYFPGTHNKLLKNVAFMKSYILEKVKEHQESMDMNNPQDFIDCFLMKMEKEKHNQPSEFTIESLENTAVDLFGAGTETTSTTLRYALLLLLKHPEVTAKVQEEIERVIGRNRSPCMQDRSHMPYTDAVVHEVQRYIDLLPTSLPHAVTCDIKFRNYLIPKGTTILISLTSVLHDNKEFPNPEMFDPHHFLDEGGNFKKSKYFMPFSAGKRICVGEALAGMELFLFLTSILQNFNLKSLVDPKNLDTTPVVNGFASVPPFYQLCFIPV
CYP2C9 inhib: blocks human cytochrome P450 2C9; actives 20% (n = 96,000); inhibition, % at 5 µM; P11712; CYP2C9 Supersomes, luciferin-H conversion, luminescence;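 active means blocking of liver enzyme CYP2C9 beyond about 50% at 5 µM, limit read from the data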
Ecoli tolC: blocks growth of E. coli BW25113 tolC mutant | OD615 | growth inhibition, % at 10 µM (by protocol) | actives 2.2% (n = 65,000) | AID 573;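 active means growth inhibition at or above a cutoff equal to the mean over every tested compound plus 3 SD, cut at about 60% in these data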;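 further: growth measured after 20 h incubation at 37 °C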
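Assay system: tolC-deleted E. coli BW25113. Medium: kanamycin-containing LB broth (50 µg/mL). Dosing: 10 µM final, single dose. Timing: bacterial growth with compound for 20 h at 37 °C. Detection: A615 absorbance measurement. Read-out basis: growth inhibition in percent.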
Ecoli WT expand: growth inhibitors of E. coli BW25113 wild type. actives 0.15% (n = 98,000). AID 710. growth inhibition, % at 100 µM. OD600 absorbance;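 active means growth inhibition above about 50% at one test dose, limit read from the data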;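 further: growth measured after 20 h incubation at 37 °C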
* marks the source's active call; other numbers are inactive results; nt = no result shown. This is a sample that favours compounds with a hit; in the whole collection about 29% have one here.

SMILES	CYP2C19 inhib	CYP2C19 act	CYP2C9 act	CYP2C9 inhib	Ecoli tolC	Ecoli WT expand
O=C(Nc1cccc2cccnc12)c1ccc2c(c1)OCCO2	38	0.6	2*	-102	nt	-9
COc1cc(CN(C)Cc2ccccc2)cc(OC)c1O	65*	0.3	0.7	28	nt	-3
O=C(CSc1nc2ccccc2c(=O)n1-c1ccc(F)cc1)NCc1ccco1	35	0.6	0.8	19	nt	3
Cc1cccc(-n2ncc3c(NCc4ccco4)ncnc32)c1	nt	nt	nt	nt	0	0
COC(=O)c1nn(-c2c(C)n(C)n(-c3ccccc3)c2=O)cc1O	2	1	0.9	12	-11	7
CCOC(=O)c1c(NC(=O)c2nn(CC)cc2Br)sc(C)c1C	20	0.8	0.2	76*	-4	-2
C=CCSc1nc(-c2ccccc2)c(C#N)c(=O)[nH]1	14	0.9	0.6	44	nt	-11
CCSc1nnc(NC(=O)c2ccc(Br)s2)s1	0	1	0.4	57*	23	-8
CC(=O)Nc1cccc(S(=O)(=O)N2CCCCCC2)c1	75*	0.2	2.5*	-148	nt	6
O=c1[nH]c2ccccc2nc1Cc1ccccc1	56*	0.4	0.9	6	9	6
CCN(CC)CCOC(=O)c1ccc(NC(=O)COc2cc(=O)n(CC)c3ccccc23)cc1	66*	0.3	0.5	52*	11	-10
COc1ccccc1N1CCN(C(=O)CSc2nc(C)c(Cc3ccccc3)c(=O)[nH]2)CC1	23	0.8	0.7	26	36	11
Cc1ccc(C(=O)NCCCN2CCOCC2)cc1N1CCCC1=O	-8	1.1	1	-4	-18	2
Cc1ccc2[nH]c(=O)c(CN(CC3CCCO3)C(=O)c3ccncc3)cc2c1 (stereo unspecified)	98*	0	0.2	84*	8	0
COc1ccc(-c2noc(COc3ccc(C)c(C)c3)n2)cc1OC	73*	0.3	0.6	37	15	4
COc1ccc(O)c(C(=O)c2cc(C#N)c(=O)n(CC3CCCO3)c2)c1 (stereo unspecified)	9	0.9	0.8	18	nt	4
O=S(=O)(c1ccccc1)n1ccc2ccccc21	36	0.6	2.4*	-138	32	3
COCCCNc1c2c3c(cccc3[nH]c1=O)C(=O)c1ccccc1-2	40	0.6	0.4	61*	nt	4
O=C(CCCC(=O)N(CC(=O)NC1CCCC1)Cc1ccc(F)cc1)Nc1ccccn1	44	0.6	0.5	52*	-4	2
CCCC1(C(=O)OCC)NC(c2cc(OC)c(OC)c(OC)c2)C2C(=O)N(CC)C(=O)C21 (stereo unspecified)	4	1	0.9	13	-9	-4
O=CN1CCN(C(C(=O)NC2CCCC2)c2ccc(Cl)cc2)CC1 (stereo unspecified)	25	0.8	1	-4	-9	2
CNC(=O)CSc1nnnn1CCCOC	-6	1.1	1.3	-26	-22	-2
CCOc1ccccc1C(=O)N1c2ccccc2Sc2ccccc21	87*	0.1	0	98*	nt	-21
CCOc1ccc(S(=O)(=O)N2CCN(C(=O)c3sccc3C)CC2)cc1	74*	0.3	0.7	32	nt	32
O=C(c1ccccc1)N1CCN(S(=O)(=O)N2CCCCC2)CC1	87*	0.1	0.5	49	-9	6
N#Cc1cnc(SCC(=O)c2ccccc2)nc1N	37	0.6	1	5	-3	9
Clc1ccsc1-c1csc(-c2cccnc2)n1	62*	0.4	0.9	6	nt	0
CC1Cc2nc(SCC(=O)NCCc3ccccc3)n(C)c(=O)c2S1 (stereo unspecified)	nt	nt	nt	nt	-10	4
c1ccc(CCc2nn3c(Cc4ccccc4)nnc3s2)cc1	80*	0.2	0.3	73*	15	-1
Cc1cc(N2CCOCC2)c2c(N)c(C)cc(C)c2n1	8	0.9	1	4	-8	1
